# Experimental data published in ChEMBL document CHEMBL4342521 (J Med Chem, 2020).
# The source made the active and inactive calls. The rule behind the calls is not given here.
# Key:
# MV4-11 [1] = assay: Inhibition of ERK phosphorylation in human MV4-11 cells harboring wild type p53/FLT3-ITD mutant at 50 to 200 nM after 24 hrs by Western blot analysis; format: cell-based
# In short: (§1)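 Cells (1,500,000 per well) grown 12 h, then drug-treated as specified. Lysed in RIPA buffer, sonicated, centrifuged, protein normalized by BCA. Run on 4–12% Bis-Tris gels in MES, transferred, probed overnight at 4 °C with primary antibodies at 1/1000. Actin served as reference for LC3-II quantitation.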
# MV4-11 [2] = assay: Down regulation of FTL3 in human MV4-11 cells harboring wild type p53/FLT3-ITD mutant at 50 to 200 nM after 24 hrs by Western blot analysis; format: functional, cell-based; in short: as §1
# [3] = target: 72 kDa type IV collagenase (Homo sapiens) (UniProt P08253); assay: Inhibition of MMP-2 (unknown origin) at 10 to 50 uM incubated for 10 to 15 mins and measured after 2 hrs by fluorescence based assay
# In short: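 MMP-2/MMP-9 in activation buffer with test agent (final 50 and 10 μM), 10–15 min incubation, then fluorogenic substrate added. Incubated 2 h at 37 °C; fluorescence read at 320/405 nm. Kit MMP inhibitor was the positive control.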
# SF-539 = assay: Antiproliferative activity against human SF539 cells assessed as reduction in cell viability after 48 hrs by CellTiter-Blue assay; format: functional; details: SF-539, 48 h, read-out: LC50 (the source's name)
# In short: (§2)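 Cells grown in RPMI1640 with 10% FBS at 37 °C, 5% CO₂. 5,000–10,000 cells/well were pre-incubated overnight, and a time-zero CellTiter-Blue read was taken. Six 10-fold dilutions (top final 10 μM) were applied for 48 h, followed by 0.125 mg/mL CellTiter-Blue for 2–4 h. Resorufin fluorescence was read at ex 560/em 590 nm. […] Triplicates.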
# A549 = assay: Antiproliferative activity against human A549 cells assessed as reduction in cell viability after 48 hrs by CellTiter-Blue assay; format: functional; details: A549, 48 h, read-out: LC50 (the source's name); in short: as §2
# [4] = target: Aminopeptidase N (Sus scrofa) (UniProt P15145); assay: Inhibition of porcine kidney microsomal APN at 10 uM using L-leucine-p-nitroanilide as substrate preincubated for 5 mins followed by substrate addition and measured after 30 mins by microplate reader analysis; format: subcellular; details: Sus scrofa domesticus
# In short: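 Porcine kidney microsomal aminopeptidase (CD13) with test agent (final 50 and 10 μM; bestatin 10 μM as reference), 5 min, then L-leucine-p-nitroanilide added. Incubated 30 min at 37 °C; absorbance read at 405 nm.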
# EKVX = assay: Antiproliferative activity against human EKVX cells assessed as reduction in cell viability after 48 hrs by CellTiter-Blue assay; format: functional; details: read-out: LC50 (the source's name); in short: as §2
# HL-60 = assay: Antiproliferative activity agaisnt p53 null human HL60 cells at 10 uM after 48 hrs by CellTiter-blue assay; format: functional, cell-based
# MDA-MB-231 = assay: Antiproliferative activity against human MDA-MB-231 cells assessed as reduction in cell viability after 48 hrs by CellTiter-Blue assay; format: functional; details: MDA-MB-231, 48 h, read-out: LC50 (the source's name); in short: as §2
# K562 = assay: Antiproliferative activity against human K562 cells assessed as reduction in cell viability after 48 hrs by CellTiter-Blue assay; format: functional; details: K562, 48 h, read-out: LC50 (the source's name); in short: as §2
# [5] = target: Protein deacetylase HDAC6 (Homo sapiens) (UniProt Q9UBN7); assay: Inhibition of HDAC6 in human MV4-11 cells assessed as tubulin acetylation at 500 nM incubated for 3 hrs followed by compound washout and measured after 30 mins to 6 hrs by Western blot analysis; format: cell-based
# In short: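 MV4-11 cells exposed for 3 h, drug washed out, then cultured drug-free for 30 min, 1, 3 or 6 h. Acetylation read by western blot; t = 0 taken right after the 3 h exposure.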
# RS4-11 = assay: Down regulation of STAT5 expression in human RS4:11 cells harboring wild type p53/FLT3 assessed as cleavage of pro-caspase 3 at 50 to 200 nM after 24 hrs by Western blot analysis; format: functional, cell-based; in short: as §1
# MOLT-4 = assay: Antiproliferative activity against human MOLT4 cells assessed as reduction in cell viability after 48 hrs by CellTiter-Blue assay; format: functional; details: MOLT-4, 48 h, read-out: LC50 (the source's name); in short: as §2
# [6] = Mutagenecity in Salmonella typhimurium TA100 at 10 uM in presence of S9 liver homogenate after 2 to 3 days by mini-Ames test; format: toxicity; details: salmonella enterica subsp. enterica serovar typhimurium, s9, 10 µM
# In short: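 Compound was tested at a final 10 μM undiluted plus four serial dilutions, with S9 mix and glucose/biotin/trace-histidine exposure solution, for 100 min at 37 °C. Reversion medium was added and cultures dispensed to 96 wells for 2–3 days at 37 °C. Yellow or partial-yellow wells were scored positive; 2-aminoanthracene was the positive control.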
# NCI-H460 = assay: Antiproliferative activity against human NCI-H460 cells assessed as reduction in cell viability after 48 hrs by CellTiter-Blue assay; format: functional; details: NCI-H460, 48 h, read-out: LC50 (the source's name); in short: as §2
# MV4-11 [7] = assay: Induction of apoptosis in human MV4-11 cells harboring wild type p53/FLT3-ITD mutant assessed as XIAP degradation at 50 to 200 nM after 24 hrs by Western blot analysis; format: functional, cell-based; in short: as §1
# RPMI-8226 = assay: Antiproliferative activity against human RPMI8226 cells assessed as reduction in cell viability after 48 hrs by CellTiter-Blue assay; format: functional; details: RPMI-8226, 48 h, read-out: LC50 (the source's name); in short: as §2
# SK-MEL-2 = assay: Antiproliferative activity against human SK-MEL-2 cells assessed as reduction in cell viability after 48 hrs by CellTiter-Blue assay; format: functional; details: SK-MEL-2, 48 h, read-out: LC50 (the source's name); in short: as §2
# HCC 2998 = assay: Antiproliferative activity against human HCC2998 cells assessed as reduction in cell viability after 48 hrs by CellTiter-Blue assay; format: functional; details: HCC 2998, 48 h, read-out: LC50 (the source's name); in short: as §2
# NCI-H23 = assay: Antiproliferative activity against human NCI-H23 cells assessed as reduction in cell viability after 48 hrs by CellTiter-Blue assay; format: functional; details: NCI-H23, 48 h, read-out: LC50 (the source's name); in short: as §2
# LOX IMVI = assay: Antiproliferative activity against human LOXIMVI cells assessed as reduction in cell viability after 48 hrs by CellTiter-Blue assay; format: functional; details: read-out: LC50 (the source's name); in short: as §2
# MCF7 = assay: Antiproliferative activity against human MCF7 cells assessed as reduction in cell viability after 48 hrs by CellTiter-Blue assay; format: functional; details: MCF7, 48 h, read-out: LC50 (the source's name); in short: as §2
# SK-MEL-28 = assay: Antiproliferative activity against human SK-MEL-28 cells assessed as reduction in cell viability after 48 hrs by CellTiter-Blue assay; format: functional; details: SK-MEL-28, 48 h, read-out: LC50 (the source's name); in short: as §2
# MV4-11 [8] = assay: Inhibition of p53 degradation in human MV4-11 cells harboring wild type p53/FLT3-ITD mutant assessed as cleavage of pro caspase-3 at 100 nM after 24 hrs in presence of MDM2 inhibitor RG7388 by Western blot analysis; format: functional, cell-based; in short: as §1
# Chain of Aminopeptidase N (Sus scrofa) (P15145 whole entry): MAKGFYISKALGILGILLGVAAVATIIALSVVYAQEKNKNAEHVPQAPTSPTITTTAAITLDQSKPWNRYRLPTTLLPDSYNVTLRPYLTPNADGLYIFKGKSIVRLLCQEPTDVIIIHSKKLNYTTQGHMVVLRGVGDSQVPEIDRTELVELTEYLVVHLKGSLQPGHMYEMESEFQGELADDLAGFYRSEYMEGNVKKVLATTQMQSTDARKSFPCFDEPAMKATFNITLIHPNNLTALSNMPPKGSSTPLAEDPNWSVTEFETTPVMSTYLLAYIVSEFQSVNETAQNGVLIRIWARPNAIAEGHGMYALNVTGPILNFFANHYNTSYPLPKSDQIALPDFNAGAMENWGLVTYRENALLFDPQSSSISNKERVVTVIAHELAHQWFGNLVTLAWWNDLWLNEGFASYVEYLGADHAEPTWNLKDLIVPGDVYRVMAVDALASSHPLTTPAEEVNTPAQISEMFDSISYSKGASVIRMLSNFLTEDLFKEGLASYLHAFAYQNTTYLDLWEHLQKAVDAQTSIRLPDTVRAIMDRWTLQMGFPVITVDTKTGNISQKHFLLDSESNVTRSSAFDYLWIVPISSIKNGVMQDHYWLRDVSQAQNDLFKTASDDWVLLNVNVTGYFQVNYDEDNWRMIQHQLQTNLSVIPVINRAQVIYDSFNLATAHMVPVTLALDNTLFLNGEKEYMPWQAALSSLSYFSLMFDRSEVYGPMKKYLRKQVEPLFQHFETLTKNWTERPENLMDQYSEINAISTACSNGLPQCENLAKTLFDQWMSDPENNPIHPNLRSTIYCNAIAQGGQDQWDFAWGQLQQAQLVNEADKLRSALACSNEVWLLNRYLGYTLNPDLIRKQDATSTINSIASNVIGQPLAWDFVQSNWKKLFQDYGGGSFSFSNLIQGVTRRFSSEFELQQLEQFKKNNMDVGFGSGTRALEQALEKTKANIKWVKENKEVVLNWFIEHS
# Chain of 72 kDa type IV collagenase (Homo sapiens) (P08253 110-660 limits assumed): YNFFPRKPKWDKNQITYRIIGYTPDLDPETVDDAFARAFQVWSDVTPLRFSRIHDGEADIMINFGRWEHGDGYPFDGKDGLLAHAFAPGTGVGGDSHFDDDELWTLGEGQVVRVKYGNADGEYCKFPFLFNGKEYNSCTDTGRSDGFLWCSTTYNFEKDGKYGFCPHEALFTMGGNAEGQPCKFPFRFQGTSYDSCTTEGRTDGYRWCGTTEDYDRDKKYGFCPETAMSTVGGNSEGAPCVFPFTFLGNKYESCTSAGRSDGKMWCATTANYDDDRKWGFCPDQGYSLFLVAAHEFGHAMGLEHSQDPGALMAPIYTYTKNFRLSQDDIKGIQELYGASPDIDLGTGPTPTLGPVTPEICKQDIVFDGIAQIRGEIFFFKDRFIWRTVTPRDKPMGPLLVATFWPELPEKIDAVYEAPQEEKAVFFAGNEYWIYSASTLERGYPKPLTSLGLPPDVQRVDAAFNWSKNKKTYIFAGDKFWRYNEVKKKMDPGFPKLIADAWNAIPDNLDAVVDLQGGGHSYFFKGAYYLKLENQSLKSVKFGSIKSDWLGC
# Chain of Protein deacetylase HDAC6 (Homo sapiens) (Q9UBN7 whole entry): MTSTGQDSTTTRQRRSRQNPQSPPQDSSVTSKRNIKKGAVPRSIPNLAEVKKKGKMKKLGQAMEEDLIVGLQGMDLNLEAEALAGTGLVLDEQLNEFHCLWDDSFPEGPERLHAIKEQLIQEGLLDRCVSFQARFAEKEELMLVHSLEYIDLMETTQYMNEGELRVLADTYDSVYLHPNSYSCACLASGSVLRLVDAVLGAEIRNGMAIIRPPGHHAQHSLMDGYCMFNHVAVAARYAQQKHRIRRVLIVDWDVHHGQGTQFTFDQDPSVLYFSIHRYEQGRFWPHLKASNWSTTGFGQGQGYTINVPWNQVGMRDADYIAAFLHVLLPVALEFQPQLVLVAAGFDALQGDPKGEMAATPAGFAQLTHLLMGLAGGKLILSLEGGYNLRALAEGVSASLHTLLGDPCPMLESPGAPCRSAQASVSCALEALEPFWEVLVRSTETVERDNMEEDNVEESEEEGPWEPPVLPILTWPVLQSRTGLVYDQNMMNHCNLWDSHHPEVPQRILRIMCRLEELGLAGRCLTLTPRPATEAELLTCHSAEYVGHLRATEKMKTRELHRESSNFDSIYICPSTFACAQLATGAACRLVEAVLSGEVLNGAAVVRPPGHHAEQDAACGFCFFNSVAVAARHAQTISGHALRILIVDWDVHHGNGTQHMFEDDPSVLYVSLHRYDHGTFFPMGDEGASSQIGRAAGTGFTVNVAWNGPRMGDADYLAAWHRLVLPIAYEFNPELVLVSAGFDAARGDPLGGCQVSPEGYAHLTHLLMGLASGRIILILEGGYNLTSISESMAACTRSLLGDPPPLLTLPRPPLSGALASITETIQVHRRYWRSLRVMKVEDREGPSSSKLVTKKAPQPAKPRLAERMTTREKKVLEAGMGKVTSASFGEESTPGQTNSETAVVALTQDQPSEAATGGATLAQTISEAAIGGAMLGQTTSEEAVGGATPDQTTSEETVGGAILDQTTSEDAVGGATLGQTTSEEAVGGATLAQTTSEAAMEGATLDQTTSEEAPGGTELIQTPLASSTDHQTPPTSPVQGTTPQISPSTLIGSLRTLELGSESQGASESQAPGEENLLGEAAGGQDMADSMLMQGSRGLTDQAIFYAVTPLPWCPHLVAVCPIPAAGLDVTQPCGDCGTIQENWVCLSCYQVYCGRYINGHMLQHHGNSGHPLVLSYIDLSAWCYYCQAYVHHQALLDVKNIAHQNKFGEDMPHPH
smiles,measurement,setting,value
CCCNNC(=O)/C=C/c1ccc(CNCCc2c(C)[nH]c3ccccc23)cc1.O=C(O)C(F)(F)F,inhibition,MV4-11 [1],Active
same,Activity,MV4-11 [2],Active
same,inhibition,[3],inactive
same,CC50,SF-539,> 10 µM
same,CC50,A549,> 10 µM
same,inhibition,[4],inactive
same,CC50,EKVX,> 10 µM
same,Activity,HL-60,Active
same,CC50,MDA-MB-231,> 10 µM
same,CC50,K562,> 10 µM
same,inhibition,[5],inactive
same,Activity,RS4-11,inactive
same,CC50,MOLT-4,> 10 µM
same,Activity,[6],Non-Toxic
same,CC50,NCI-H460,> 10 µM
same,Activity,MV4-11 [7],Active
same,CC50,RPMI-8226,> 10 µM
same,CC50,SK-MEL-2,> 10 µM
same,CC50,HCC 2998,1.76 µM
same,CC50,NCI-H23,> 10 µM
same,CC50,LOX IMVI,0.537 µM
same,CC50,MCF7,> 10 µM
same,CC50,SK-MEL-28,0.893 µM
same,inhibition,MV4-11 [8],Active
